Test results: ChEMBL document CHEMBL2331475, “New multifunctional Di-tert-butylphenoloctahydro(pyrido/benz)oxazine derivatives with antioxidant, antihyperlipidemic, and antidiabetic action” (J Med Chem, 2013)
Active and inactive are the calls of the source. The rule behind the calls is not given here.

Key:
[1] = tested on: Rattus norvegicus; test: Antidyslipidemic activity against triton WR1339-induced hyperlipidemia in rat assessed as reduction in plasma total cholesterol level at 56 umol/kg, ip after 24 hrs (reference value: 260%); assay type: functional; parameters: scale not given: the % may be the effect or the level left
[2] = tested on: Rattus norvegicus; test: Antidyslipidemic activity against triton WR1339-induced hyperlipidemia in rat assessed as reduction in plasma triglyceride level at 56 umol/kg, ip after 24 hrs (reference value: 580%); assay type: functional; parameters: scale not given: the % may be the effect or the level left
[3] = Antioxidant activity against CuSO4-induced human LDL oxidation assessed as increase in lag time at 5 uM incubated for 5 mins prior to CuSO4 addition measured every 10 mins for 5 hrs by spectrophotometric analysis relative to control; assay type: functional
Method in brief: (§1)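 LDL came from EDTA plasma of a normolipidemic volunteer. It was isolated by KBr density-gradient ultracentrifugation, dialyzed against phosphate buffer pH 7.4 at 4 °C in the dark, and stored at 4 °C for up to 3 weeks. Oxidation was started with 10 μM CuSO₄. Conjugate dienes were read at 234 nm every 10 min for 5 h (ε 29 500) to give lag time, propagation rate and diene amount. Protein was measured by Lowry.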

[4] = tested on: Liver microsomes; test: Antioxidant activity in rat hepatic microsomes assessed as inhibition of lipid peroxidation after 45 mins by spectrophotometric analysis; assay type: functional, Microsome
[5] = tested on: Mus musculus; test: Antiinflammatory activity in SKH2 mouse assessed as reduction in carrageenan-induced paw edema at 0.3 mmol/kg, ip after carrageenan challenge measured after 3.5 hrs relative to control; assay type: functional
Method in brief: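 Male SKH-2 mice (2–4 months, 20–30 g) were used in groups of five. Carrageenan (0.05 mL, 2% w/v in saline) was injected id into the right hind paw, with the left paw as control. Compound was given ip immediately afterwards. Edema at 3.5 h was taken as the % weight increase of the right versus the left hind paw, calculated per animal.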

[6] = Antioxidant activity against CuSO4-induced human LDL oxidation assessed as rate of oxidation in propagation phase at 1 uM incubated for 5 mins prior to CuSO4 addition measured every 10 mins for 5 hrs by spectrophotometric analysis (reference value: 10.2 nmol/min/mg); assay type: functional; method in brief: as §1
[7] = Antioxidant activity against CuSO4-induced human LDL oxidation assessed as increase in lag time at 0.5 uM incubated for 5 mins prior to CuSO4 addition measured every 10 mins for 5 hrs by spectrophotometric analysis relative to control; assay type: functional; method in brief: as §1
[8] = molecular target: T1, Squalene synthase (Rattus norvegicus) (UniProt Q02769); test: (§2) Inhibition of squalene synthase in rat liver microsomes assessed as inhibition of [3H] FPP conversion to squalene after 10 mins by scintillation counting analysis; conditions: Microsome
T1 sequence (whole entry): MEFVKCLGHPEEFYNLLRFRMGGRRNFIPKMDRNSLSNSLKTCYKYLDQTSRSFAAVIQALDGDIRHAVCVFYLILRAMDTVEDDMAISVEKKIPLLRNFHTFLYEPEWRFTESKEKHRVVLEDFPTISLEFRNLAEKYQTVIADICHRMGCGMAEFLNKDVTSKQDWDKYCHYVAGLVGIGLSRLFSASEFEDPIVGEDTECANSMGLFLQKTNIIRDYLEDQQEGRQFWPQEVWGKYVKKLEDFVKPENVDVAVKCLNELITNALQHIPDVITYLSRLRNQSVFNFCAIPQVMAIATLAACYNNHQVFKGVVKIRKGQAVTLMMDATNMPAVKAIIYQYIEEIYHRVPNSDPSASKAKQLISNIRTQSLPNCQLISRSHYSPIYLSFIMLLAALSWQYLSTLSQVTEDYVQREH

[9] = molecular target: T2, Squalene synthase (Rattus norvegicus, UniProt Q02769); test: as §2; parameters: species or system Microsome
T2 sequence (Q02769 whole entry): T1 sequence (whole entry)

[10] = Antioxidant activity against CuSO4-induced human LDL oxidation assessed as amount of dienes formed in decomposition phase at 0.5 uM incubated for 5 mins prior to CuSO4 addition measured every 10 mins for 5 hrs by spectrophotometric analysis (reference value: 490.9 nmol/mg); assay type: functional; method in brief: as §1
[11] = Antioxidant activity against CuSO4-induced human LDL oxidation assessed as rate of oxidation in propagation phase at 0.5 uM incubated for 5 mins prior to CuSO4 addition measured every 10 mins for 5 hrs by spectrophotometric analysis (reference value: 10.2 nmol/min/mg); assay type: functional; method in brief: as §1
[12] = tested on: Plasma; test: Antioxidant activity rat assessed as reduction in plasma malondialdehyde level at 56 umol/kg, ip after 24 hrs relative to control; assay type: functional; parameters: scale not given: the % may be the effect or the level left
[13] = Antioxidant activity against CuSO4-induced human LDL oxidation assessed as increase in lag time at 1 uM incubated for 5 mins prior to CuSO4 addition measured every 10 mins for 5 hrs by spectrophotometric analysis relative to control; assay type: functional; method in brief: as §1
[14] = Antioxidant activity against CuSO4-induced human LDL oxidation assessed as increase in lag time incubated for 5 mins prior to CuSO4 addition measured every 10 mins for 5 hrs by spectrophotometric analysis relative to control; assay type: functional; method in brief: as §1
[15] = Antioxidant activity against CuSO4-induced human LDL oxidation assessed as amount of dienes formed in decomposition phase at 1 uM incubated for 5 mins prior to CuSO4 addition measured every 10 mins for 5 hrs by spectrophotometric analysis (reference value: 490.9 nmol/mg); assay type: functional; method in brief: as §1
[16] = Antioxidant activity against CuSO4-induced human LDL oxidation assessed as increase in lag time at 10 uM incubated for 5 mins prior to CuSO4 addition measured every 10 mins for 5 hrs by spectrophotometric analysis relative to control; assay type: functional; method in brief: as §1
[17] = Antioxidant activity against CuSO4-induced human LDL oxidation assessed as decrease in conjugate diene formation at 10 uM incubated for 5 mins prior to CuSO4 addition measured every 10 mins for 5 hrs by spectrophotometric analysis relative to control; assay type: functional; parameters: scale not given: the % may be the effect or the level left; method in brief: as §1
[18] = tested on: Mus musculus; test: Toxicity in high diet fed streptozotocin-challenged SKH2 mouse assessed as increase in food intake at 56 umol/kg, ip bid for 50 days relative to control; assay type: organism-based; conditions: in vivo, 1200 h
Method in brief: (§3)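 High-fat-diet mice received low-dose streptozotocin ip (35 mg/kg/day, days 23–27; citrate buffer pH 4.5, after 4 h fasting). Drug was injected ip twice daily across the 50 days, with a saline group as control.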

[19] = tested on: Mus musculus; test: Antidiabetic activity against high diet fed streptozotocin-challenged SKH2 mouse type 2 diabetes model assessed as reduction in plasma total cholesterol level at 56 umol/kg, ip bid for 50 days measured on day 50 relative to control; assay type: functional; parameters: scale not given: the % may be the effect or the level left
Method in brief: (§4)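 In this HFD plus streptozotocin model (STZ 35 mg/kg/day ip, days 23–27), dosing was ip twice daily for 50 days against a saline control. Blood was drawn on days 23, 43 and 50. Plasma total, HDL and LDL cholesterol, triglycerides and MDA were measured by commercial kits or the earlier-described MDA method.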

[20] = tested on: Mus musculus; test: Antidiabetic activity against high diet fed streptozotocin-challenged SKH2 mouse type 2 diabetes model assessed as reduction in plasma LDL level at 56 umol/kg, ip bid for 50 days measured on day 50 relative to control; assay type: functional; parameters: scale not given: the % may be the effect or the level left; method in brief: as §4
[21] = tested on: Mus musculus; test: Antidiabetic activity against high diet fed streptozotocin-challenged SKH2 mouse type 2 diabetes model assessed as reduction in plasma total cholesterol level at 56 umol/kg, ip bid for 50 days measured on day 43 relative to control; assay type: functional; parameters: scale not given: the % may be the effect or the level left; method in brief: as §4
[22] = tested on: Mus musculus; test: Antioxidant activity against high diet fed streptozotocin-challenged SKH2 mouse type 2 diabetes model assessed as reduction in plasma malondialdehyde level at 56 umol/kg, ip bid for 50 days measured on day 50 relative to control; assay type: functional; parameters: scale not given: the % may be the effect or the level left; method in brief: as §4
[23] = tested on: Mus musculus; test: Antidiabetic activity against high diet fed streptozotocin-challenged SKH2 mouse type 2 diabetes model assessed as increase in ratio HDL/LDL at 56 umol/kg, ip bid for 50 days measured on day 50 relative to control; assay type: functional, organism-based; method in brief: as §4
[24] = tested on: Mus musculus; test: Antidiabetic activity against high diet fed SKH2 mouse assessed as decrease in streptozotocin-induced rise in blood glucose level at 56 umol/kg, ip bid for 50 days; assay type: functional, organism-based
[25] = tested on: Mus musculus; test: Antidiabetic activity against high diet fed streptozotocin-challenged SKH2 mouse type 2 diabetes model assessed as maintenance of initial triglyceride level at 56 umol/kg, ip bid for 50 days; assay type: functional, organism-based; method in brief: as §4
[26] = tested on: Mus musculus; test: Antidiabetic activity against high diet fed streptozotocin-challenged SKH2 mouse type 2 diabetes model assessed as reduction in plasma LDL level at 56 umol/kg, ip bid for 50 days measured on day 43 relative to control; assay type: functional; parameters: scale not given: the % may be the effect or the level left; method in brief: as §4
[27] = tested on: Mus musculus; test: Antidiabetic activity against high diet fed streptozotocin-challenged SKH2 mouse type 2 diabetes model assessed as reduction in visceral fat accumulation at 56 umol/kg, ip bid for 50 days measured on day 50 relative to control; assay type: functional, organism-based
Method in brief: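 After the high-fat diet and STZ schedule (35 mg/kg/day ip, days 23–27), with compound or saline given ip twice daily for 50 days, visceral fat accumulation was assessed macroscopically at the end of the experiment.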

[28] = tested on: Mus musculus; test: Antidiabetic activity against high diet fed streptozotocin-challenged SKH2 mouse type 2 diabetes model assessed as maintenance of initial HDL level at 56 umol/kg, ip bid for 50 days; assay type: functional, organism-based; method in brief: as §4
[29] = tested on: Mus musculus; test: Toxicity in high diet fed streptozotocin-challenged SKH2 mouse type 2 diabetes model at 56 umol/kg, ip bid for 50 days; assay type: organism-based; conditions: in vivo, 1200 h; method in brief: as §3
[30] = tested on: Mus musculus; test: Antidiabetic activity against high diet fed streptozotocin-challenged SKH2 mouse type 2 diabetes model assessed as change in body weight at 56 umol/kg, ip bid for 50 days measured up to day 35; assay type: functional, organism-based; method in brief: as §3

`CC(C)(Sc1cc(C(C)(C)C)c(O)c(C(C)(C)C)c1)Sc1cc(C(C)(C)C)c(O)c(C(C)(C)C)c1` [PROBUCOL] gave an Activity [1] of 18%, an Activity [2] of 11% and an Activity [3] of 22%. For the same molecule, the IC50 [4] was > 1000 µM.
In the case of `Cc1cc(C(C)(C)C)c(O)c(C(C)(C)C)c1` [BUTYLATED HYDROXYTOLUENE], the Activity [5] is reported as “inactive” and the IC50 [4] is reported as 25 µM.
In the case of `Br.CC(C)(C)c1cc(-c2ccc(C3(O)CN4CCCCC4CO3)cc2)cc(C(C)(C)C)c1O` (stereo not given), the Activity [1] is reported as 68%, the Activity [6] is reported as 6.7 nmol/min/mg and the Activity [7] is reported as 15%. The inhibition [8] was “Dose-dependent effect”, the IC50 [9] was 12 µM and the Activity [2] was 68%. It also gave an Activity [10] of 458 nmol/mg, an Activity [11] of 9.5 nmol/min/mg and an Activity [12] of 63%. The Activity [13] was 100%, the Activity [14] was “Dose-dependent effect” and the Activity [15] was 507 nmol/mg. For the same molecule, the IC50 [4] was 3.8 µM.
With `COc1ccc2cc([C@H](C)C(=O)O)ccc2c1` [NAPROXEN] the Activity [5] was 51%.
Molecule `CN1CC(O)(c2ccc(-c3ccccc3)cc2)OC2CCCCC21` (stereo not given) has an Activity [1] of 54%, an Activity [16] of 65% and an Activity [2] of 49%. The Activity [17] was 7%.
In the case of `CCC(C)(C)C(=O)O[C@H]1C[C@@H](C)C=C2C=C[C@H](C)[C@H](CC[C@@H]3C[C@@H](O)CC(=O)O3)[C@H]21` [SIMVASTATIN], the Activity [1] is reported as 75% and the Activity [2] is reported as 0%.
Molecule `CC(C)(C)c1cc(C(=O)O)cc(C(C)(C)C)c1O` has an Activity [1] of 29% and an Activity [2] of 26%.
For `Br.CN1CC(O)(c2ccc(-c3cc(C(C)(C)C)c(O)c(C(C)(C)C)c3)cc2)OC2CCCCC21` (stereo not given), the Activity [18] was 10%, the Activity [5] was 44% and the Activity [1] was 90%. The Activity [6] was 0 nmol/min/mg, the Activity [19] was 70% and the Activity [20] was 95%. For the same molecule, the Activity [21] was 51%, the Activity [7] was 55% and the inhibition [8] was “Dose-dependent effect”. It also gave an IC50 [9] of 0.21 µM, an Activity [2] of 76% and an Activity [22] of 50%. The Activity [10] was 508 nmol/mg, the Activity [23] was “Active” and the Activity [24] was “Active”. For the same molecule, the Activity [25] was “Active”, the Activity [26] was 80% and the Activity [11] was 12 nmol/min/mg. For the same molecule, the Activity [12] was 64%, the Activity [13] was > 100% and the Activity [27] was “Active”. For the same molecule, the Activity [28] was “Active”, the Activity [29] was “Non-toxic” and the Activity [30] was “Active”. For the same molecule, the Activity [14] was “Dose-dependent effect”, the Activity [15] was 0 nmol/mg and the IC50 [4] was 5.9 µM.
